# MEKK2 WT-MEK5 – raises or lowers MEK5 binding to wildtype human MEKK2 PB1 domain | bead flow cytometry, Alexa488-MEK5 binding to MEKK2 WT; actives lie on both sides | binding response (% of control), % at 10 µM | 1.1% of 290,000 active | AID 1531; in the data active = binding response below about 67% or above about 130%
# MEKK2 mut-MEK5 – signal of MEK5 binding to mutant human MEKK2 PB1 domain; bead flow cytometry, Alexa488-MEK5 binding to MEKK2 mutant; percent response, % at 10 µM; 0.35% of 290,000 active; AID 1530; in the data active = percent response above about 24%, passing the limit was not always enough
# Arrestin-AP2 inh – blocks beta-arrestin peptide binding to AP2 adaptin; 0.31% of 340,000 active; inhibition, % at 10 µM; FITC-arrestin peptide / GST-AP2 beads, flow cytometry; AP2 beta2 appendage carries R879A mutation;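 active = inhibition above a set limit, near 3 SD of compounds lacking own fluorescence, cut at about 54% in these data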;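 also: plate controls were DMSO wells for no effect and 5 µM unlabelled arrestin peptide for full effect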
#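 System: GST-AP2 R879A glutathione beads. Medium: PBS with 0.05% Tween 20 and 0.1% BSA. Also added: FITC-arrestin peptide, 50 nM. Incubation: 12 min plus 1 h, RT. Measured by: high-throughput flow cytometry of beads, ex 488, em 535 nm. Evaluation: percent drop in bead-associated FITC signal.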
# MEKK3 PB1 HTS – MEKK3-MEK5 PB1 interaction, increase or decrease; Q99759; bead-based flow cytometry, Alexa488-MEK5 binding to MEKK3; actives lie on both sides; 0 = blocked by unlabeled MEK5, 100 = vehicle; binding response (% of control), % at 10 µM; 1.4% of 290,000 active; AID 1529;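 active = binding response more than 3 SD above or below the average of its plate-row segment, actives on both sides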;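 also: Alexa488 bead fluorescence after subtracting the streptavidin-only scavenger bead signal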
# Target sequence (Q99759 whole entry, looked up): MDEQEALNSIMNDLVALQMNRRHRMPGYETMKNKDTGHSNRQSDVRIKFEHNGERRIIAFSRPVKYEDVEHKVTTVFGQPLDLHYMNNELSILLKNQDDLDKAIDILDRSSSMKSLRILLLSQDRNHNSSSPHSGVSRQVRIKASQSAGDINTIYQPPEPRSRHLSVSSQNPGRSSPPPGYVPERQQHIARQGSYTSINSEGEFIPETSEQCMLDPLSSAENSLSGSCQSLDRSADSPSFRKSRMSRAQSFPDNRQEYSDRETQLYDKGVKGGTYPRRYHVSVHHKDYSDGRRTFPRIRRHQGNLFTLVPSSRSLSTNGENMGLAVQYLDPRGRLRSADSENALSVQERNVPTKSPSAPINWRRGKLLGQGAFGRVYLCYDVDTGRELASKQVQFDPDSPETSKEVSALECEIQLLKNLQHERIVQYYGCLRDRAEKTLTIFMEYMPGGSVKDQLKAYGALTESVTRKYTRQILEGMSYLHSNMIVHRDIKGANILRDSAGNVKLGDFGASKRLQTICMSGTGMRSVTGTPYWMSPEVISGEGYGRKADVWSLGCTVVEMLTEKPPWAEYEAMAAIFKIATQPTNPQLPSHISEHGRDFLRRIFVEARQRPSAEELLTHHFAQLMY
# MEKK2wt confirm – raises or lowers MEK5 binding to wildtype human MEKK2, retest | shares compounds with MEKK3 PB1 HTS | bead flow cytometry, Alexa488-MEK5 binding to MEKK2 WT; actives lie on both sides | binding response (% of control), % at 10 µM | 2.4% of 5,900 active; in the data active = binding response below about 16% or above about 210%; inactive = in between
# MEKK2mut-MEK5 – signal of MEK5 binding to mutant human MEKK2, retest. percent response, % at 10 µM. 2% of 5,900 active. bead flow cytometry, Alexa488-MEK5 binding to MEKK2 mutant. shares compounds with MEKK3 PB1 HTS; in the data active = percent response mostly above about 71%, no sharp cut-off; inactive = mostly below about 38%;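 also: higher means compound restores mutant binding toward wildtype level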
# MEKK3 confirm – confirmation of inhibitors of MEK5 binding to human MEKK3; shares compounds with MEKK3 PB1 HTS; bead flow cytometry, Alexa488-MEK5 binding to MEKK3; hits give low values; binding response (% of control), % at 10 µM; 1.8% of 5,900 active; AID 1894;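 active = binding response below 72% of control, or above a set upper limit, though filed actives all read lower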;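 also: 100% = DMSO only wells and 0% = binding blocked by excess unlabeled MEK5; lower values mean stronger disruption of MEK5 binding to MEKK3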
# An asterisk follows results filed as active; / = not tested or not shown; [ ] = another dose, or the depositor's remark. Only some compounds are listed: those with a hit (about 2.3% of all), similar ones and a draw of the others.
SMILES,MEKK2 WT-MEK5,MEKK2 mut-MEK5,Arrestin-AP2 inh,MEKK3 PB1 HTS,MEKK2wt confirm,MEKK2mut-MEK5,MEKK3 confirm
CCc1ccc(C(=O)COC(=O)c2cccnc2Cl)cc1,74,-16,8,72*[inhibitor],100,-3,103
CCOc1ccccc1NC(=O)C(OC(=O)c1ccccc1)c1ccccc1 (stereo not given),106,1,2,130*,95,-5,100
CCCn1c(-c2cccc([N+](=O)[O-])c2)nc2c1c(=O)[nH]c(=O)n2Cc1ccccc1,97,-2,-3,70*[inhibitor],105,12,109
Cc1nnc(SCc2ccc([N+](=O)[O-])cc2)o1,100,-3,32,102,/,/,/
O=C(Nc1ccon1)c1ccc(N2CCCCC2)c([N+](=O)[O-])c1,106,6,1,102,/,/,/
O=C(OCc1c(F)cccc1Cl)c1cnc(Cl)c(Cl)c1,99,-1,-4,100,/,/,/
FC(F)(F)c1ccc(-c2nnc(-c3ccccn3)c(-c3ccccn3)n2)nc1,66,-37,16,61*[inhibitor],106,3,103
N=C1/C(=C\c2ccc(SCc3ccccc3)o2)C(=O)N=C2SC(CC(=O)N3CCOCC3)=NN12,50,-12,4,48*[inhibitor],94,-6,94
C[C@H](NS(=O)(=O)c1ccc(Cl)c(Cl)c1)C(=O)OCc1cc(=O)n2cc(Br)ccc2n1,102,1,-4,131*,98,4,104
O=C(C[n+]1cccc(Br)c1)c1ccc(-c2ccccc2)cc1,120,12,41,105,/,/,/
CCN(CC)c1ccc(S(=O)(=O)N2CCOCC2)cc1NC(=O)CSc1n[nH]c(N)n1,102,3,6,107,/,/,/
COc1cc(CNC(C)(C)CO)cc(Br)c1OCc1ccccc1,113,8,-2,103,/,/,/
COc1ccccc1/C=N/NC(=O)C(=O)Nc1ccccc1OC(F)(F)C(F)F,104,1,6,134*,97,-8,98
CCN(CC)CCCNC(=S)N1CCN(c2nc(-c3ccccc3)cs2)CC1,143*,23,19,103,129,45,108
O=C(CS(=O)(=O)c1ccc(Cl)cc1)NCCS(=O)(=O)c1ccc(Cl)cc1,83,-16,-6,95,/,/,/
O=C(CN1C(=O)/C(=C/c2cccc(Br)c2)SC1=S)N1CCCC1,112,1,7,153*,100,0,97
CCCCn1c(-c2cccs2)nc2oc3ccccc3c(=O)c2c1=O,115,19,-10,129*,98,-3,98
COc1ccccc1CN(C)C(=O)COC(=O)c1ccc(Cl)nc1,/,/,-8,/,/,/,/
Clc1ccc(OCCCNCc2ccccc2)c2ccccc12,253*,28*,3,117,161,29,102
Cc1nc(N=C(N)N)nc2ccccc12,77,-11,17,75*[inhibitor],107,19,101
CCOC(=O)C1=C(COC(=O)CNC(=O)c2cccc(C)c2)NC(=O)NC1C (stereo not given),/,/,2,/,/,/,/
COc1cccc(CNS(=O)(=O)c2ccc(S(=O)(=O)N3CCCC3)cc2)c1,601*,454*,16,112,102,1,104
CCN1CCN(c2ccc(NC(=O)c3ccc(Br)o3)cc2)CC1,105,1,-3,105,/,/,/
COc1ccc(CN2CCN(C)CC2)cc1OCc1ccccc1,82,-9,-1,69*[inhibitor],108,7,108
CCCc1c(C(=O)NNc2cccc(Cl)c2)cnn1-c1ccccc1,90,-19,0,84,/,/,/
SMILES,MEKK2 WT-MEK5,MEKK2 mut-MEK5,Arrestin-AP2 inh,MEKK3 PB1 HTS,MEKK2wt confirm,MEKK2mut-MEK5,MEKK3 confirm
COc1ccccc1NC(=O)CSc1nnc2ccc(-c3cccnc3)nn12,107,190*,29,118,104,6,107
CN1CCC2(CC1)N=C(c1ccc(F)cc1)C(=S)N2C(=O)c1ccc(C(C)(C)C)cc1,147*,44,1,101,115,2,99
O=C(Nc1ccnn1C1CCN(C/C=C/c2ccccc2)CC1)c1cccc(F)c1,140*,16,-1,107,122,11,107
CCOC(=O)c1c(C)[nH]c(C(=O)COC(=O)/C=C/c2cccc(OC)c2OC)c1C,86,0,0,81,/,/,/
Cc1cc(C)n(CCC(=O)N=Nc2c(O)[nH]c3ccccc23)n1,100,-2,5,101,/,/,/
CNC(=O)CSc1nnc(-c2cc(C)cc(C)c2)o1,102,5,15,102,/,/,/
C=CCNc1nnc(Cc2ccc(C(C)C)cc2)c(=O)[nH]1,97,-2,5,98,/,/,/
Cc1nn(C)c(C(=O)Sc2cccc(Cl)c2)c1[N+](=O)[O-],115,28,-7,133*,97,-6,97
Cc1cc(F)ccc1S(=O)(=O)N1CCCOC1CNC(=O)C(=O)NCc1ccncc1 (stereo not given),102,7,-8,101,/,/,/
O=C(NCC1OCCc2ccccc21)c1ccc(NC(=O)c2ccc(Cl)cc2)cc1 (stereo not given),112,2,-8,134*,105,9,106
O=C(COc1ccc(F)cc1)c1c(O)cc(O)cc1O,115,24,52,132*,104,2,101
Cc1[nH]c2ccccc2c1C(=O)COC(=O)Cn1cnc2ccccc21,120,55*,16,102,107,7,103
CC(/C=C/c1ccccc1)=N/NC(=O)c1nc2nc(C)cc(C)n2n1,117,1,-12,130*,97,0,100
CC(=O)NS(=O)(=O)c1ccc(N=c2ssc3c2-c2cc(C)ccc2NC3(C)C)cc1,97,0,4,129*,90,-7,96
COc1cccc2c1C(=O)c1c(O)c3c(c(O)c1C2=O)CC(O)(C(=O)CO)CC3OC1CC(N(C)C)C(O)C(C)O1 (stereo not given),/,/,20,/,/,/,/
O=C(CCC(=O)N(CC(=O)NC1CCCC1)C1CCCC1)Nc1ccccn1,100,-1,22,103,/,/,/
CN(Cc1ccccc1)CC1C2CCC(C2)C1O (stereo not given),/,/,-6,/,/,/,/
COc1c(/C=N/NC(=O)c2ccccc2O)c(CCN(C)C(C)=O)cc2c1OCO2,100,-1,-10,134*,105,7,98
COc1ccc(/C=C/C(=O)c2ccc(O)cc2)cc1CN1CCOCC1,110,2,-3,107,/,/,/
CCC(=O)N(c1nnc(SCC(=O)NN2C(=O)NC3(CCCCC3)C2=O)s1)C1CC1,/,/,-3,/,/,/,/

# Screening results from PubChem.
